PfHsp90 yeast 2 – growth inhibition of PfHsp90-expressing yeast, primary screen, antimalarial PfHsp90 inhibitor project, S. cerevisiae, BacTiter-Glo luminescence, single point, set 2; BacTiter-Glo ATP, 48 h; yeast lacking PDR1 and PDR3 efflux regulators; 310,000 compounds, 0.32% hits; inhibition, % at 9.4 µM;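 active = every replicate shows inhibition above about 80%, whatever the replicate mean, limit read from the data; inconclusive = mean inhibition reaches the set limit but some replicate falls short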;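 note: 0% = DMSO neutral controls and 100% = 20 µM radicicol positive controls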
PglD DTNB – C. jejuni PglD acetyltransferase inhibitors, primary screen, biochemical, DTNB colorimetric, single point. 360,000 compounds, 0.098% hits. AID 602405, 2012. purified PglD enzyme, DTNB colorimetric CoA detection. UDP-N-acetylbacillosamine N-acetyltransferase PglD (Campylobacter jejuni). inhibition, % at 12.5 µM; in the data active = inhibition above about 16%, passing the limit was not always enough; inconclusive = no clear call, values can overlap the other calls
SKKanGAS inh – S. pyogenes SKKanGAS growth inhibitors in kanamycin, primary screen, streptokinase expression inhibitor project, SKKanGAS strain, BacTiter-Glo luminescence | 6 h | inhibition, % at 7.5 µM | 300,000 compounds, 1.3% hits | AID 1662, 2009;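 active = mean replicate score, as percent of positive control median, at least 50; inconclusive = mean below 50 but one replicate at or above 50; inactive = mean and every replicate below 50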;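 note: strain carries kanamycin resistance gene driven by streptokinase promoter and grows in 40 µg/ml kanamycin; loss of luminescence reflects streptokinase promoter inhibition or plain growth inhibition; 0% = median of DMSO wells and 100% = positive control at its reference dose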
FN deposition inh – inhibitors of fibronectin matrix deposition, primary screen, AH1F cells, Alexa488-fibronectin fluorescence, plate reader | AH1F fibroblasts, overnight | inhibition, % at 12.6 µM | 350,000 compounds, 0.086% hits;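 active = mean inhibition across replicates of 30% or more, regardless of how many single replicates reach that level; inconclusive = mean under 30% yet at least half of replicates reach 30%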;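 note: positive control wells lacked labelled fibronectin entirely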
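Material: AH1F fibroblast monolayer depositing Alexa488-labelled fibronectin into matrix | Input: 10000 AH1F cells/well | Medium: DMEM plus 2% serum, read in PBS | Reagent: Alexa488-fibronectin, 24 nM final in well | Compound dosing: One dose per compound, pinned | Schedule: 1 h adhesion, overnight exposure | Measured by: Fluorescence at 485 nm excitation, 525 nm emission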
CSC inhib – cancer stem cell viability inhibitors, primary screen, luminescence | AID 2717, 2010 | cancer stem cell-like cells viability | 300,000 compounds, 1.1% hits | inhibition, % at 7.5 µM; in the data active = inhibition above about 75%; inconclusive = no clear call, values can overlap the other calls; tested in HMLE shEcad cells
Rtt109 Vps75 – inhibitors of C. albicans Rtt109/Vps75 HAT, primary screen, biochemical, ThioGlo CoA-SH fluorescence, plate reader | Histone acetyltransferase RTT109 (Candida albicans (strain SC5314 / ATCC MYA-2876)), … | purified Rtt109/Vps75, 4 h | inhibition, % at 34.9 µM | 330,000 compounds, 0.16% hits | AID 540336, 2011;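 active = inhibition of at least 50% in every replicate; inconclusive = best replicate reaches 50% inhibition but some replicates fall short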
Target sequence (Q5AAJ8 whole entry, looked up): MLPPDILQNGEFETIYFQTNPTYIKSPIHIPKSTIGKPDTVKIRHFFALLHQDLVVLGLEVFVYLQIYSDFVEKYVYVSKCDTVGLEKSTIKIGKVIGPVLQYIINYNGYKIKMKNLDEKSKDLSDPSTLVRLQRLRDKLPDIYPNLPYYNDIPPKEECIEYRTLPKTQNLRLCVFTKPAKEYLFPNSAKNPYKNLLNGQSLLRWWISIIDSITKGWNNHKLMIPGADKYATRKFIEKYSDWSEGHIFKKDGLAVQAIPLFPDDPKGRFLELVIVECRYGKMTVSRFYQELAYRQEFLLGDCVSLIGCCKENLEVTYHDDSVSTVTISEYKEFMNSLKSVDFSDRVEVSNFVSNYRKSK
Active calls of the source: *; ? = inconclusive; nt = no result shown. In the library only some 1.7% were active in any assay of this set; here they are far more common.

SMILES	PfHsp90 yeast 2	PglD DTNB	SKKanGAS inh	FN deposition inh	CSC inhib	Rtt109 Vps75
COc1ccc2nc(NC(=O)c3ccoc3C)sc2c1	54.4	8.3	65.8*	nt	70.0	-2.0
Cc1ccc(Cc2cnc(NC(=O)c3cccs3)s2)cc1	-5.2	5.0	78.0*	nt	-23.0	-3.3
Fc1ccc2[nH]c3c(N4CCc5ccccc5C4)ncnc3c2c1	nt	3.8	21.0	8.9	?	nt
CC(C)(C)C1CCC(CN2C(Nc3ccccc3)=NC[C@@H]2Cc2ccccc2)CC1 (stereo partly drawn)	-18.7	-1.6	nt	22.1	106.7*	32.8
O=C(C[C@@H]1CC[C@H](NC(=O)c2ccncc2)[C@H](CO)O1)NCC1CCCCC1	nt	-1.7	nt	-8.1	nt	nt
N#Cc1c(N)n(C2OC(CO)C(O)C2O)c2ncnc(N)c12 (stereo not drawn)	-33.1	nt	nt	34.2*	nt	-0.2
C[C@@H]1CN([C@@H](C)CO)C(=O)c2cc(C#Cc3ccccc3)cnc2O[C@@H]1CN(C)CC1CCOCC1	nt	-2.5	nt	nt	nt	nt
N#Cc1ccc(Cl)cc1NC(=O)CSc1nc2nc(-c3cccs3)cc(C(F)(F)F)c2c(=O)[nH]1	nt	nt	55.0*	nt	14.5	nt
C[C@H](O)C#Cc1ccc2c(c1)O[C@@H](CN(C)C(=O)Nc1ccccc1)[C@H](C)CN([C@H](C)CO)S2(=O)=O	nt	1.3	nt	-1.5	nt	nt
COc1ccc(NC(=O)Nc2ccc3c(c2)[C@@H]2C[C@@H](CC(=O)NCc4ccccn4)O[C@H](CO)[C@@H]2O3)cc1	nt	-2.2	nt	nt	nt	nt
C[C@@H]1CN([C@H](C)CO)C(=O)CCCn2cc(nn2)CO[C@@H]1CN(C)C(=O)Nc1ccc(C(C)(C)C)cc1	nt	nt	nt	2.4	nt	nt
CN1C(=O)c2cc(NC(=O)c3ccccc3F)ccc2OC[C@@H]2O[C@@H](CC(=O)NCc3ccc4c(c3)OCO4)CC[C@H]21	nt	4.1	nt	0.0	nt	nt
Cc1cc(N2CCN(C(=O)c3ccco3)CC2)n2ncc(-c3ccccc3)c2n1	124.2*	-6.1	21.5	nt	-12.0	-7.3
Cc1cccc(C(=O)Nc2ccc(C(=O)Nc3ccc(O)cc3)cc2)c1	-19.7	-0.5	-0.3	-17.5	94.6*	1.0
OC(c1ccc(OCc2ccccc2)cc1)c1nnc(-c2ccccc2)o1 (stereo not drawn)	-34.1	-0.9	57.1*	nt	8.0	-6.4
COc1ccccc1N1CCN(c2nc(-c3ccccc3)cc(C(F)(F)F)n2)CC1	3.4	-0.8	2.7	0.5	8.6	-5.3
CCCN1C(=O)/C(=C/c2ccc3c(c2)OCO3)NC1=S	1.0	nt	-4.9	0.4	nt	11.6
Cc1cccc(NC(=S)N/N=C2\CC(C)(C)Oc3ccc(O)cc32)c1	0.9	nt	-1.2	38.6*	58.4	4.9
Cc1nc(N2CCC(C)CC2)c2c(C)c(C(=O)Nc3ccccc3C(F)(F)F)sc2n1	5.9	nt	58.2*	7.0	43.7	-6.4
COc1ccc(CNC(=O)C(c2ccncc2)N(C(=O)Cc2cccs2)c2ccccc2)cc1 (stereo not drawn)	-14.6	nt	nt	0.5	nt	-3.0
Cc1ccc(S(=O)(=O)Nc2ccc(-c3csc(-c4ccccc4)n3)cc2)cc1	-2.6	-1.0	40.0	2.9	112.0*	2.4
COC(=O)N/N=C/c1cc([N+](=O)[O-])cc(Br)c1O	-42.8	nt	-4.7	nt	16.2	4.8
Cc1cc(N2CCCCC2)n2ncc(-c3ccc(Cl)cc3)c2n1	3.8	1.7	17.8	6.4	84.3*	-11.4
CC(C)Nc1ncnc2c1cnn2-c1ccccc1	-19.8	-3.7	11.2	-11.9	6.4	-1.8
C(C#CCCCCCCCCC[n+]1ccccc1)#CCCCCCCCCC[n+]1ccccc1	121.5*	2.3	62.1*	nt	75.4*	?
SMILES	PfHsp90 yeast 2	PglD DTNB	SKKanGAS inh	FN deposition inh	CSC inhib	Rtt109 Vps75
Cc1noc(C)c1NC(=O)Nc1ccc2c(c1)CC(=O)N([C@H](C)CO)C[C@@H](C)[C@@H](CN(C)C(=O)NC1CCCCC1)O2	nt	-3.1	nt	-9.7	nt	nt
Cc1noc(C)c1S(=O)(=O)N(C)C[C@H]1Oc2c(NC(=O)C3CCOCC3)cccc2C(=O)N([C@H](C)CO)C[C@H]1C	nt	nt	nt	-0.7	nt	nt
CN1CC(c2ccc(Cl)c(Cl)c2)[C@@]2(COc3ccccc3C2=O)[C@@]12C(=O)Nc1ccccc12 (stereo partly drawn)	15.2	-8.1	79.2*	1.2	-10.8	-0.9
O=C(/C=C/c1ccc2c(c1)OCO2)Nc1ccc(Cl)cn1	-15.4	nt	-11.2	2.2	88.2*	nt
O=C(COc1ccccc1Cl)Nc1cc(Cl)ccc1Oc1ccccc1	-6.0	5.0	-7.9	nt	89.1*	0.0
O=C(COc1c(F)c(F)c(C(F)(F)F)c(F)c1F)Nc1ccc(N2CCOCC2)c(Cl)c1	5.7	-4.2	6.0	-16.7	31.6	13.1
CCc1ccccc1NC(=O)CN(C)S(=O)(=O)c1ccc(-c2ccc(=O)[nH]n2)s1	-5.4	-6.0	11.8	3.2	-3.9	-0.3
Cc1cc(C)c2nc(N(CCCN(C)C)C(=O)c3ccc(S(=O)(=O)N4CCCCCC4)cc3)sc2c1	19.3	-4.9	-1.9	2.6	0.3	1.5
Cc1ccc(N2C(=O)C3C4C=CC(CNC(=S)N5CCN(c6cccc(C)c6)C(C)C5)(O4)C3C2=O)cc1 (stereo not drawn)	104.9*	nt	-8.5	-3.1	?	1.1
Cc1c(C(=O)Nc2ccncc2)sc2nc(-c3ccccc3)cn12	-0.4	7.0	1.7	-8.5	18.9	-0.6
O=Nc1c(-c2c(O)[nH]c3cc(Br)ccc23)[nH]c2ccccc12	5.0	3.6	95.2*	29.9	103.4*	1.3
O=C(CN1CCOCC1)NCC[C@H]1CC[C@@H](NC(=O)c2ccccc2F)[C@@H](CO)O1	nt	4.1	nt	-0.6	nt	nt
Cc1cc(C)nc(SCc2ccc(C(=O)N/N=C/c3cccc(O)c3O)cc2)n1	53.4	nt	7.9	3.4	109.9*	2.9
C[C@@H]1CN([C@@H](C)CO)C(=O)c2cc(-c3ccccc3F)cnc2O[C@@H]1CN(C)C(=O)NC1CCCC1	nt	-0.4	nt	-6.8	nt	nt
COc1ccc2c(c1)[nH]c1c(=O)n(/N=C/C3C(C)C=C(C)CC3C)c(=O)[nH]c12 (stereo not drawn)	10.7	nt	-0.3	14.6	100.4*	15.0
Cc1ccc2[nH]c3c(N4CCc5ccccc5C4)ncnc3c2c1	-1.3	0.0	34.2	9.2	-7.8	11.4
Cc1ccn2c(NC3CCCC3)c(-c3ccccn3)nc2c1	-12.7	1.2	90.6*	0.6	62.0	17.4
CC=Cc1ccc2n(c1=O)C[C@H]1[C@H](CO)[C@@H](C(=O)Nc3nccs3)N(Cc3ccccc3F)[C@@H]21 (mixture of isomers)	nt	1.2	nt	nt	nt	nt
N#CCSc1nc(-c2ccccc2)c2cc(Cl)ccc2n1	-60.8	6.1	-6.3	0.3	5.8	-6.5
COc1ccc(NC(=O)N(C)C[C@@H]2OCCCC[C@@H](C)Oc3ccc(NC(=O)Nc4c(C)noc4C)cc3C(=O)N([C@H](C)CO)C[C@@H]2C)cc1	nt	1.8	nt	nt	nt	nt
O=c1c(/C=N/OCc2ccc(Cl)cc2Cl)c[nH]n1-c1cccc(Cl)n1	-14.0	nt	9.2	-5.6	93.5*	0.2

Screening results (PubChem BioAssay)
